Results published in ChEMBL document CHEMBL1149144, “Structure-based design of potent retinoid X receptor alpha agonists” (J Med Chem, 2004).

Key:
[1] = target: T1, Retinoic acid receptor RXR-alpha (Homo sapiens, UniProt P19793); experiment: Binding affinity for retinoid X receptor alpha (RXRalpha), using 9-cis-[3H]-retinoic acid
T1 sequence (P19793 whole entry): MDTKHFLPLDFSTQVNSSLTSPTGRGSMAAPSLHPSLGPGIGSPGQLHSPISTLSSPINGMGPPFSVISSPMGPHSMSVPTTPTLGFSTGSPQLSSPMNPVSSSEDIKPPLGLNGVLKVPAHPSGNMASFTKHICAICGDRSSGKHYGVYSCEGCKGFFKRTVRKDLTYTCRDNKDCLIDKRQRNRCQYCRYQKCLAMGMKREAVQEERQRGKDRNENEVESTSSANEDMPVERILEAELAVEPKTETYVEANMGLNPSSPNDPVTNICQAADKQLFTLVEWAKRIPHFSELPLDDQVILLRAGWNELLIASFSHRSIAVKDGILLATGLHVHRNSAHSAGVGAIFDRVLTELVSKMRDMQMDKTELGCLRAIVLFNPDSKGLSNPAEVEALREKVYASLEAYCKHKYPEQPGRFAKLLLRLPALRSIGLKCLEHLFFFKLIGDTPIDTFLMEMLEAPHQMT
Method in brief: (§1)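 Scintillation proximity binding assay; Ki from competition of 2.5 nM 9-cis-RA at RXRα and RARα, with test compound up to 10 µM.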

[2] = target: T1, Retinoic acid receptor RXR-alpha; experiment: Effective concentration for Retinoid X receptor alpha activity in CV-1 cells; format: functional, cell-based
Method in brief: (§2)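 CV-1 monkey kidney cells transiently transfected with a full-length hRXRα expression vector (RXRα) or a GAL4-hRARα vector (RARα), each with an RXRα- or RARα-responsive reporter gene construct. Top concentration 10 µM; EC50 calculated from the reporter response.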

[3] = target: T2, Retinoic acid receptor alpha (Homo sapiens, UniProt P10276); experiment: Binding affinity for retinoic acid receptor alpha (RARalpha), using 9-cis-[3H]-retinoic acid; method in brief: as §1
T2 sequence (P10276 whole entry): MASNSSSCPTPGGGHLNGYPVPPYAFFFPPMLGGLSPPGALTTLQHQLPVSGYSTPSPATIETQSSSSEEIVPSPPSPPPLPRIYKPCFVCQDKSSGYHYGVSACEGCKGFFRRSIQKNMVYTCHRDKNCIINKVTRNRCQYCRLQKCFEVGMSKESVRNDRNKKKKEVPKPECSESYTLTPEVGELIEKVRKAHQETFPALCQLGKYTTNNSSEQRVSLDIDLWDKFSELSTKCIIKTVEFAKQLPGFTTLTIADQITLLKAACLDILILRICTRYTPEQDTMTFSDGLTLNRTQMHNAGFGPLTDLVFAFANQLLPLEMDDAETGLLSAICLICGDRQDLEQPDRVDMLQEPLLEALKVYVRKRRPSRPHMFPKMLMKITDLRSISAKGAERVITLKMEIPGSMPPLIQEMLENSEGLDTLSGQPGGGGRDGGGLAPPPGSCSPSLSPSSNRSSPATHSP

[4] = target: T2, Retinoic acid receptor alpha; experiment: Effective concentration for Retinoic acid receptor alpha activity in CV-1 cells; format: functional, cell-based; method in brief: as §2
[5] = target: T1, Retinoic acid receptor RXR-alpha; experiment: Effective concentration for Retinoid X receptor alpha activity in CV-1 cells; Partial agonist; format: functional, cell-based; method in brief: as §2

| SMILES | Ki [1] | EC50 [2] | Ki [3] | EC50 [4] | EC50 [5] |
| --- | --- | --- | --- | --- | --- |
| CN1Cc2oc(/C=C/C(=O)O)cc2C(c2ccc3c(c2)C(C)(C)CCC3(C)C)C1 (centres undefined) | 79 nM | 70 nM | > 1000 nM | – | – |
| CC(=CC(=O)O)c1cc2c(o1)CCCC2c1ccc2c(c1)C(C)(C)CCC2(C)C (centres undefined) | 63 nM | 60 nM | > 1000 nM | > 10000 nM | – |
| O=C1NC(=O)/C(=C/c2ccc(-c3cccc(Br)c3)o2)S1 | 1500 nM | – | – | – | – |
| CC1(C)CCC(C)(C)c2cc(C3CCCc4oc(C(=O)O)cc43)ccc21 (centres undefined) | > 3000 nM | > 10000 nM | > 1000 nM | – | – |
| CC1(C)CCC(C)(C)c2cc(C3CCCc4sc(CCC(=O)O)cc43)ccc21 (centres undefined) | 200 nM | 97 nM | > 1000 nM | > 10000 nM | – |
| CC1(C)CCC(C)(C)c2cc(-c3ccc(/C=C/C(=O)O)o3)ccc21 | > 1000 nM | – | 93 nM | – | – |

Stronger by Ki [1], values ahead:

| Ki [1] | EC50 [2] | Ki [3] | EC50 [4] | EC50 [5] | SMILES |
| --- | --- | --- | --- | --- | --- |
| 20 nM | – | > 1000 nM | > 10000 nM | 48 nM | COc1cc2c(cc1C1CCCc3oc(/C=C/C(=O)O)cc31)C(C)(C)CCC2(C)C (centres undefined) |
| 20 nM | 4 nM | > 1000 nM | > 10000 nM | – | CC1(C)CCC(C)(C)c2cc(C3CCCc4oc(/C=C5/SC(=O)NC5=O)cc43)ccc21 (centres undefined) |
| 40 nM | 29 nM | > 1000 nM | > 10000 nM | – | Cc1cc2c(cc1C1CCCc3oc(/C=C/C(=O)O)cc31)C(C)(C)CCC2(C)C (centres undefined) |
